Results: ChEMBL document CHEMBL4431307, “Dehydroleucodine, a Sesquiterpene Lactone from Gynoxys verrucosa, Demonstrates Cytotoxic Activity against Human Leukemia Cells” (J Nat Prod, 2016)
Calls of active or inactive are those of the source. The rule behind the calls is not given here.

Assays:
MOLM-13 [1] = test: Upregulation of heme oxygenase 1 in human MOLM13 cells at 20 uM after 6 hrs by qRT-PCR analysis; assay type: functional, cell-based
In short: (§1)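 MOLM-13 cells at 0.5 million/mL were treated 6 h with 20 μM compound, then total RNA was extracted. One-step TaqMan RT-qPCR was run: RT 48 °C 15 min, then 95 °C 10 min, then 40 cycles of 95 °C 15 s and 60 °C 1 min. Singleplex reactions were in triplicate, with fold change by the 2^-ΔΔCt method.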

MOLM-13 [2] = test: Upregulation of HSPA1A in human MOLM13 cells at 20 uM after 6 hrs by qRT-PCR analysis; assay type: functional, cell-based; in short: as §1
U-937 [3] = test: Cytotoxicity against human U937 cells assessed as decrease in cell viability after 48 hrs […]; assay type: functional; conditions: U-937, 48 h, read-out: LD50 (the source's name)
In short: (§2)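 AML cell lines seeded at 0.5 million cells/mL (counted by Trypan Blue exclusion) and exposed to varying concentrations in triplicate for 48 h. Read-out by flow cytometry after annexin V (FITC or PE) and 7-AAD staining, at least 50 000 events per condition; annexin V/7AAD double-negative cells scored viable. Value reported as LD50.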

Homo sapiens [4] = species on record: Homo sapiens; test: Inhibition of NF-kappaB DNA binding activity in human MOLM13 cells by ELISA; assay type: cell-based
In short: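 p65 DNA-binding ELISA in MOLM-13 cells, with TNFα as positive control, run in triplicate.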

HL-60 [5] = test: Cytotoxicity against human HL60 cells assessed as decrease in cell viability after 48 hrs […]; assay type: functional; conditions: HL-60, 48 h, read-out: LD50 (the source's name); in short: as §2
MOLM-13 [6] = test: Downregulation of NF-kappaB1A transcription in human MOLM13 cells at 20 uM after 6 hrs by qRT-PCR analysis; assay type: functional, cell-based; in short: as §1
Homo sapiens [7] = species on record: Homo sapiens; test: Inhibition of NF-kappaB in human MOLM13 cells assessed as MYB gene expression at 10 to 20 uM after 6 hrs by Western blot analysis; assay type: cell-based
KG-1 [8] = test: Cytotoxicity against human KG1 cells assessed as decrease in cell viability after 48 hrs […]; assay type: functional; conditions: KG-1, 48 h, read-out: LD50 (the source's name); in short: as §2
Kasumi 1 [9] = test: Cytotoxicity against human Kasumi-1 cells assessed as decrease in cell viability after 48 hrs by […]; assay type: functional; conditions: Kasumi 1, 48 h, read-out: LD50 (the source's name); in short: as §2
THP-1 [10] = test: Cytotoxicity against human THP1 cells assessed as decrease in cell viability after 48 hrs […]; assay type: functional; conditions: THP-1, 48 h, read-out: LD50 (the source's name); in short: as §2
MV4-11 [11] = test: Cytotoxicity against human MV4-11 cells assessed as decrease in cell viability after 48 hrs […]; assay type: functional; conditions: MV4-11, 48 h, read-out: LD50 (the source's name); in short: as §2
Homo sapiens [12] = species on record: Homo sapiens; test: Inhibition of NF-kappaB in human MOLM13 cells assessed as CDK6 gene expression at 10 to 20 uM after 6 hrs by Western blot analysis; assay type: cell-based
MOLM-13 [13] = test: Effect on total NF-kappaB p65 level in human MOLM13 cells at 5 to 20 uM after 6 hrs by Western blot analysis; assay type: cell-based; conditions: molm-13, 6 h
In short: (§3)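 MOLM-13 cells at 0.5 million/mL were treated 6 h and lysed on ice for 30 min in Tris pH 7.5/NaCl/Triton/SDS buffer with phosphatase and protease inhibitors. Lysates were run on 10% SDS-PAGE and blotted to PVDF. Membranes were probed separately for phospho-p65 and total p65 at 4 °C overnight, detected with IRDye secondaries by infrared imaging, with total p65 as loading control.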

Homo sapiens [14] = species on record: Homo sapiens; test: Inhibition of NF-kappaB p65 phosphorylation in human MOLM13 cells at 5 to 20 uM after 6 hrs by Western blot analysis; assay type: cell-based; in short: as §3
TUR [15] = test: Cytotoxicity against human TUR cells assessed as decrease in cell viability after 48 hrs […]; assay type: functional; conditions: read-out: LD50 (the source's name); in short: as §2
MOLM-13 [16] = test: Cytotoxicity against human MOLM13 cells assessed as decrease in cell viability after 48 hrs […]; assay type: functional; conditions: MOLM-13, 48 h, read-out: LD50 (the source's name); in short: as §2
Kasumi 1 [17] = test: Cytotoxicity against human Kasumi-1 cells assessed as decrease in cell viability at 20 uM after 48 hrs by annexin V-FITC/7-AAD staining based flow cytometry relative to control; assay type: functional
In short: (§4)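 AML cell lines kept at 0.5 million cells/mL and treated in triplicate for 48 h. Cells were stained with annexin V (FITC or PE) plus 7-AAD, and at least 50 000 events were recorded per condition by flow cytometry. Annexin V-/7-AAD- cells were scored viable, with viability taken relative to untreated control.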

THP-1 [18] = test: Cytotoxicity against human THP1 cells assessed as decrease in cell viability at 20 uM after 48 hrs by annexin V-FITC/7-AAD staining based flow cytometry relative to control; assay type: functional; in short: as §4
MCF7 = test: Cytotoxicity against human MCF7 cells assessed as decrease in cell viability after 72 to 96 hrs by MTT assay; assay type: functional, cell-based
HL-60 [19] = test: Cytotoxicity against human HL60 cells assessed as decrease in cell viability at 20 uM after 48 hrs by annexin V-FITC/7-AAD staining based flow cytometry relative to control; assay type: functional; in short: as §4
MV4-11 [20] = test: Cytotoxicity against human MV4-11 cells assessed as decrease in cell viability at 20 uM after 48 hrs by annexin V-FITC/7-AAD staining based flow cytometry relative to control; assay type: functional; in short: as §4
MOLM-13 [21] = test: Cytotoxicity against human MOLM13 cells assessed as decrease in cell viability at 20 uM after 48 hrs by annexin V-FITC/7-AAD staining based flow cytometry relative to control; assay type: functional; in short: as §4
U-937 [22] = test: Cytotoxicity against human U937 cells assessed as decrease in cell viability at 20 uM after 48 hrs by annexin V-FITC/7-AAD staining based flow cytometry relative to control; assay type: functional; in short: as §4
Bone marrow cell [23] = test: Cytotoxicity against human bone marrow cells assessed as decrease in cell viability at 20 uM after 48 hrs by annexin V-FITC/7-AAD staining based flow cytometry relative to control
In short: (§5)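 Bone marrow and peripheral blood mononuclear cells from healthy donors were isolated by Ficoll density gradient. They were held 1 h in serum-free medium with rhFLT-3 ligand 50 ng/mL, rhSCF 50 ng/mL, rhIL-3 20 ng/mL and rhIL-6 20 ng/mL before drug. Treatment ran 48 h, and viability was read by annexin V/7-AAD flow cytometry relative to untreated control.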

TUR [24] = test: Cytotoxicity against human TUR cells assessed as decrease in cell viability at 20 uM after 48 hrs by annexin V-FITC/7-AAD staining based flow cytometry relative to control; assay type: functional; in short: as §4
KB = test: Cytotoxicity against human KB cells assessed as decrease in cell viability after 72 hrs by MTT assay; assay type: functional, cell-based
KG-1 [25] = test: Cytotoxicity against human KG1 cells assessed as decrease in cell viability at 20 uM after 48 hrs by annexin V-FITC/7-AAD staining based flow cytometry relative to control; assay type: functional; in short: as §4
HeLa S3 = test: Cytotoxicity against human HeLaS3 cells assessed as decrease in cell viability after 72 to 96 hrs by MTT assay; assay type: functional, cell-based
PBMC [26] = test: Cytotoxicity against human peripheral blood mononuclear cells assessed as decrease in cell viability at 20 uM after 48 hrs by annexin V-FITC/7-AAD staining based flow cytometry relative to control; in short: as §5
Leukemia cell = test: Cytotoxicity against primary leukemia cells isolated from human AML patient assessed as cell death after 48 hrs by […]; assay type: functional; conditions: read-out: LD50 (the source's name)
PBMC [27] = test: Cytotoxicity against human peripheral blood mononuclear cells assessed as decrease in cell viability at 50 uM after 48 hrs by annexin V-FITC/7-AAD staining based flow cytometry relative to control; in short: as §5
Bone marrow cell [28] = test: Cytotoxicity against human bone marrow cells assessed as decrease in cell viability at 50 uM after 48 hrs by annexin V-FITC/7-AAD staining based flow cytometry relative to control; in short: as §5

| SMILES | Activity (MOLM-13 [1]) | Activity (MOLM-13 [2]) | CC50 (U-937 [3]) [µM] | inhibition (Homo sapiens [4]) | CC50 (HL-60 [5]) [µM] | Activity (MOLM-13 [6]) | inhibition (Homo sapiens [7]) | CC50 (KG-1 [8]) [µM] | CC50 (Kasumi 1 [9]) [µM] | CC50 (THP-1 [10]) [µM] | CC50 (MV4-11 [11]) [µM] | inhibition (Homo sapiens [12]) | Activity (MOLM-13 [13]) | inhibition (Homo sapiens [14]) | CC50 (TUR [15]) [µM] | CC50 (MOLM-13 [16]) [µM] | further results |
| --- | --- | --- | --- | --- | --- | --- | --- | --- | --- | --- | --- | --- | --- | --- | --- | --- | --- |
| C=C1C(=O)O[C@@H]2[C@@H]1CC/C(C)=C/CC[C@]1(C)O[C@H]21 | Active | Active | 8.4 | Active | 13.9 | Active | Active | > 20 | 3.6 | > 20 | 8.6 | Active | Non-Toxic | Active | 7.4 | 3.4 |  |
| C=C1C(=O)O[C@@H]2[C@H]3C(C)=CC(=O)C3=C(C)CC[C@@H]12 [DEHYDROLEUCODIN] | Active | Active | 18.9 | Active | 14.1 | Active | Active | 18.7 | 12.9 | 16.8 | 5 | Active | Non-Toxic | Active | 12.2 | 12.6 | Activity (Kasumi 1 [17]): Active; Activity (THP-1 [18]): Active; IC50 (MCF7): 5 µM; Activity (HL-60 [19]): Active; Activity (MV4-11 [20]): Active; Activity (MOLM-13 [21]): Active; Activity (U-937 [22]): Active; Activity (Bone marrow cell [23]): Non-Toxic; Activity (TUR [24]): Active; IC50 (KB): 5.3 µM; Activity (KG-1 [25]): Active; IC50 (HeLa S3): 10 µM; Activity (PBMC [26]): Non-Toxic; CC50 (Leukemia cell): 9.4 µM |
| CC1=CC(=O)C2=C(C)CC[C@@H]3[C@H](OC(=O)[C@H]3C)[C@@H]12 [DESACETOXYMATRICARIN] | Active | Active | > 20 | inactive | > 20 | Active |  | > 20 | > 20 | > 20 | > 20 |  |  |  | > 20 | > 20 | Activity (PBMC [27]): Non-Toxic; Activity (Bone marrow cell [28]): Non-Toxic |
